Assay outcomes as filed in PubChem BioAssay.
Most compounds without a hit are left out; they make up all but 2.2% or so of the library.
F508del corr – correctors of CFTR F508del function in bronchial epithelial cells | activity (quench increase), % at 7.58 µM | AID 720511 | hit rate 0.36% among 350,000 | CFBE cells, YFP halide quenching; stimulated with forskolin plus potentiator P3; % fluorescence drop versus neutral controls;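 active = mean added fluorescence quench of at least 8% versus neutral control, with both replicates also reaching 8%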;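 also: cells transiently co-express mutant CFTR-F508del with the halide-sensitive YFP; corrector assay measuring rescue of mutant channel to the surface after 24 h compound exposure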
FGF22 binding – FGF22 (human) thermal shift binding; activity (Tm shift, normalised), % at 9.99 µM; AID 651658; recombinant FGF22 thermal shift, SYPRO orange fluorescence; percent of sucrose octasulfate shift, DMSO zero; hit rate 1.5% among 340,000; Q9HCT0;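 active = mean Tm shift, scaled 0 neutral to 100 positive control, at about 1.3% or above, every replicate too, limit read from the data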
dFosB activator – mouse delta FosB homodimer activation; P13346; purified delta FosB, TAMRA-CDK5 oligo fluorescence polarization; percent of positive-control signal above neutral wells; activation, % at 25 µM; hit rate 0.99% among 340,000; AID 493131;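 active = mean activation above about 17%, with every replicate also reaching it, limit read from the data, passing the limit was not always enough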
Target sequence (P13346 whole entry, looked up): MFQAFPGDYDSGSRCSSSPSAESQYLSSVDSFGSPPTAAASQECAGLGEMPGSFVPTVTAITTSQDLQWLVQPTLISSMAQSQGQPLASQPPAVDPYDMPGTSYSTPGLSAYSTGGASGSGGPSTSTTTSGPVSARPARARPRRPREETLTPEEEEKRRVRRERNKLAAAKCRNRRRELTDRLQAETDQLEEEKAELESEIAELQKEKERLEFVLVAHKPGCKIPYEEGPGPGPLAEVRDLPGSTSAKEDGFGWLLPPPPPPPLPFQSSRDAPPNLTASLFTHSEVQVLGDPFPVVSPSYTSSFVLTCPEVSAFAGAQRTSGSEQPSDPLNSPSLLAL
S100A4 MyoIIA – inhibitors of human S100A4 binding to myosin IIA peptide; P26447; S100A4/TAMRA-MyoIIA peptide fluorescence polarization; inhibition, % at 10.7 µM; hit rate 0.14% among 360,000;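 active = mean inhibition of at least 70% across replicates, with every replicate also reaching that level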
Target sequence (P26447 whole entry, looked up): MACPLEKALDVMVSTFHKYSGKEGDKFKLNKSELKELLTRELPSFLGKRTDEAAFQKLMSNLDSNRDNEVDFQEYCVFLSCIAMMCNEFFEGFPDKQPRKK
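System – human S100A4 monomer protein, biochemical binding assay · Buffer or medium – Calcium-containing HEPES buffer, pH 7.2 · Timing – 5 min between mix addition and reading · Also added – TAMRA-labelled myosin IIA heavy-chain peptide probe, 5 nM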
A number is an active result; – = inactive; · = no result given; ! = not active in a repeat.

SMILES	F508del corr	FGF22 binding	dFosB activator	S100A4 MyoIIA
COc1ccc(C(=O)C2CCCN(C(=O)COc3ccc(C(C)=O)cc3)C2)cc1F (configuration not stated)	–	43.7	–	–
C[C@@H]1CN([C@H](C)CO)C(=O)c2cc(-c3ccc(F)cc3)cnc2O[C@@H]1CN(C)CC1CCCC1	–	–	·	–
Cc1noc(C)c1S(=O)(=O)Nc1ccc2c(c1)C(=O)N([C@H](C)CO)C[C@@H](C)[C@H](CN(C)C)OCCCC[C@@H](C)O2	–	·	·	–
CCOc1cc2c(cc1OC)C(c1cccc([N+](=O)[O-])c1)NCC2 (configuration not stated)	–	43	–	–
COc1ccc(-c2ccc3c(c2)O[C@H](CN(C)C(C)=O)[C@H](C)CN([C@@H](C)CO)S3(=O)=O)cc1	–	–	·	–
CC1CCN(c2ccccc2NC(=S)NC(=O)C(C)(C)C)CC1	–	42.9	–	–
CS(=O)(=O)N(CC(=O)NCC1CCCO1)c1cccc([N+](=O)[O-])c1 (configuration not stated)	–	43	–	–
O=C(O)C1C2CCC1C(O)C2 (configuration not stated)	–	43.3	·	–
C[C@H](NC(=O)C[C@H]1C[C@@H]2c3cc(NC(=O)CC4CC4)ccc3O[C@@H]2[C@@H](CO)O1)c1ccccc1	–	–	·	–
C[C@@H]1CN([C@H](C)CO)C(=O)c2cc(NS(=O)(=O)c3ccc(F)cc3)ccc2O[C@@H](C)CCCCO[C@H]1CN(C)Cc1ccncc1	–	–	·	–
OCCC1CN(Cc2cnn(-c3ccccc3Cl)c2)CCN1Cc1ccsc1 (configuration not stated)	–	49	–	–
Cc1ccccc1-c1ccc([C@H]2[C@@H](CO)N3CCCCN(CC4CC4)C[C@H]23)cc1	–	–	·	–
Cc1ccc(S(=O)(=O)Nc2ccc3c(c2)CC(=O)N([C@@H](C)CO)C[C@@H](C)[C@@H](CN(C)Cc2ccc(Cl)c(Cl)c2)O3)cc1	11	–	·	–
COc1ccc2c(Cl)c(C(=O)NN3CCN(C)CC3)sc2c1	–	43.8	–	–
C/C(=N\NC(=O)CSc1nc2ccccc2o1)c1ccc(O)cc1	–	–	–	–
COc1ccc2c(c1OC)C(=O)N(c1ccc(O)cc1)C2=O	–	43.2	–	–
CCCc1cc(=O)[nH]c(SCC(=O)Nc2ccccc2C#N)n1	·	·	–	·
Cc1ccc(S(=O)(=O)NCC[C@@H]2CC[C@@H](NC(=O)Nc3ccccc3F)[C@@H](CO)O2)cc1	–	–	·	–
O=C(N[C@H]1C=C[C@@H](CC(=O)N2CCc3ccccc3C2)O[C@H]1CO)C1CCC1	–	–	·	–
C[C@H]1CN([C@@H](C)CO)C(=O)c2c(c3ccccc3n2C)-c2ccccc2CO[C@H]1CN(C)CC1CC1	–	–	·	–
CC(C)(C)NC(=O)NC(=O)CN1CCCCC1	–	43	–	–
C[C@H]1CCCCO[C@H](CN(C)C(=O)Nc2ccc(C(F)(F)F)cc2)[C@@H](C)CN([C@@H](C)CO)C(=O)c2cc(NS(=O)(=O)c3ccccc3)ccc2O1	–	–	·	86.4
CCOC(=O)C1(Cc2cccc(OC)c2)CCN(CCO)CC1	–	43.5	–	–
O=C(Nc1ccccc1F)N1CCCCN2[C@H](CO)[C@H](c3ccc(C4=CCCC4)cc3)[C@@H]2C1	–	–	·	–
COc1cc(NC(=O)c2cccnc2Sc2ccc(C)c(C)c2)cc(OC)c1OC	·	·	–	·
SMILES	F508del corr	FGF22 binding	dFosB activator	S100A4 MyoIIA
C[C@H]1CN([C@@H](C)CO)C(=O)CCCn2nncc2CO[C@@H]1CN(C)S(=O)(=O)c1ccc(F)cc1	–	–	·	–
COc1ccccc1C(=O)NNC(=O)c1cccc(F)c1	·	·	–	·
COc1cccc(-c2ccc3c(c2)[C@H]2[C@H](CCN2C(=O)c2ccc4c(c2)OCO4)[C@H](CO)N3C)c1	–	–	·	98.0
COc1ccccc1-[n+]1c(C)cc(/C=C2\Sc3ccccc3N2C)cc1C	–	–	–	–
C[C@H](CO)N1C[C@H](C)[C@H](CN(C)C(=O)Nc2cc(F)ccc2F)Oc2cc(/C=C/c3ccccc3)ccc2S1(=O)=O	–	2.0	·	–
CCOc1ccc(NS(=O)(=O)c2cc(NC(=O)CCNC(=O)c3ccco3)ccc2OC)cc1	31.9	–	–	–
Cn1c(N)c(C(=O)COC(=O)C2CCC(C(C)(C)C)CC2)c(=O)n(C)c1=O (configuration not stated)	·	·	–	·
CO[C@H]1CN(C)C(=O)c2cc(NC(=O)c3ccccc3)ccc2OC[C@@H](C)N(C)C[C@H]1C	–	–	·	–
COc1cccc(NC(=O)N(C)C[C@H]2OCc3ccccc3-c3c(n(C)c4ccccc34)C(=O)N([C@H](C)CO)C[C@H]2C)c1	8.4!	–	·	–
O=S(=O)(Cc1ccc(Cl)cc1)c1ccccc1-c1nnc(-c2ccc(Cl)cc2)o1	·	·	–	·
O=C(C1CCCC1)N1CC2(C1)[C@@H](c1ccccc1)[C@@H](CO)N2C(=O)c1cccnc1	–	·	·	–
COc1ccc(NC(=O)Nc2ccc3c(c2)C(=O)N([C@@H](C)CO)C[C@@H](C)[C@H](CN(C)C(=O)Nc2ccc(C(F)(F)F)cc2)OCCCC[C@@H](C)O3)cc1	–	1.2	·	–
CN1C(=O)c2cc(NC(=O)c3cccs3)ccc2OC[C@@H]2O[C@@H](CC(=O)NCC(F)(F)F)CC[C@@H]21	–	–	·	–
C[C@@H]1CN([C@@H](C)CO)C(=O)c2cc(NC(=O)Nc3cccc4ccccc34)ccc2O[C@@H](C)CCCCO[C@@H]1CN(C)S(=O)(=O)c1ccccc1	–	–	·	–
O=C(COc1ccccc1C(=O)O)Nc1ccc(SC(F)F)cc1	–	43	–	–
Cn1c(N)c(C(=O)COC(=O)C2CCCC2)c(=O)n(C)c1=O	–	43	–	–
CN(C)C(=O)C[C@@H]1C[C@@H]2c3cc(NS(=O)(=O)c4ccccc4)ccc3O[C@@H]2[C@H](CO)O1	–	–	·	–
O=S(=O)(c1ccc(Br)cc1)c1nc(-c2ccco2)oc1NCC1CCCO1 (configuration not stated)	–	43	–	–
Cc1ccc(S(=O)(=O)N(C)C[C@@H]2Oc3ncc(-c4ccccc4)cc3C(=O)N([C@H](C)CO)C[C@H]2C)cc1	–	–	·	–
Cc1ccc2[nH]c(=O)cc(C(=O)OC(C)C)c2c1	–	43	–	–
COc1ccc(CN2CCN(C(=O)c3ccccc3C(=O)c3ccccc3)CC2)cc1F	–	44.0	·	–
COCC(=O)Nc1ccc2c(c1)OC[C@@H](C)N(Cc1cc(F)ccc1F)C[C@H](C)[C@H](OC)CN(C)C2=O	–	–	·	–
CN1CCCN(c2cc(-c3ccc4ccccc4c3)nc3ccnn23)CC1	–	–	·	139
C[C@H]1CN([C@@H](C)CO)C(=O)Cc2cc(NS(=O)(=O)c3ccccc3)ccc2O[C@H]1CN(C)S(C)(=O)=O	–	–	·	–
NCCNc1ccc(C(=O)N2c3ccccc3Sc3ccccc32)cc1[N+](=O)[O-]	·	–	54	–
C(=C/c1nccc2c1[nH]c1ccccc12)/c1ccc2c(c1)OCO2	–	–	64	–
CCc1nnc(NC(=O)CSc2ncnc3c2oc2ccccc23)s1	–	–	–	–
N#Cc1ncn(C2OC(CO)C(O)C2O)c1N (configuration not stated)	10.0	·	·	–
Cc1ccc(C(=O)Cc2ccccc2)cc1	–	44	–	–
Cc1ccc(C)c(C2NC(=O)c3ccccc3N2)c1 (configuration not stated)	8.8	–	–	–
